Measurements collected from several papers.
Protocols differ between the studies behind these lines.
Cell line: HCT-116
Observed: cell growth or viability

| Compound | technique | tested at | time | endpoint | result |
| --- | --- | --- | --- | --- | --- |
| COc1ccc(NC(=O)c2c(Nc3ccccc3)sc(C#N)c2NC(=O)CNc2ccc(OC)c(OC)c2)cc1 | SRB | 0.1 µM | 48 h | viability | 76% |
| COc1ccc(C(=O)/C=C/c2ccc(Cl)c(Cl)c2)cc1S(N)(=O)=O | SRB | – | 48 h | GI50 | 1200 nM |
| COc1cc(/C=N/n2c(C)nc3ccc(C)cc3c2=O)ccc1OCc1ccccc1 | LDH | 200 µg/mL | 24 h | viability | 74.5% |
| COc1ccc(NC(=O)c2c(Nc3ccccc3)sc(C#N)c2NC(=O)CNc2ccc(Cl)cc2)cc1 | SRB | 0.1 µM | 48 h | viability | 72% |
| COc1cc(CNC(=O)CCCC/C=C/C(C)C)ccc1O | SRB | 10 µM | – | inhibition | 0% |
| COc1ccc(C(=O)/C=C/c2ccc3c(c2)OCCO3)cc1S(N)(=O)=O | SRB | 10 µM | – | inhibition | 57% |
| COc1cc2c(OC)nc3c4cc5c(cc4cc(OCCCN4CCCC4)c3c2cc1OC)OCO5 | MTT | – | 72 h | GI50 | 2400 nM |
| COc1ccc(NC(=O)c2c(Nc3ccccc3)sc(C(=O)NN=Cc3cc(OC)c(OC)c(OC)c3)c2NC(C)=O)cc1 | SRB | 100 µM | 48 h | viability | 43.2% |
| COc1ccc(C(=O)/C=C/c2ccc3ccccc3c2)cc1S(N)(=O)=O | SRB | 10 µM | – | inhibition | 198% |
| COc1cc(NCC(=O)Nn2c(C)nc3ccc(Cl)cc3c2=O)cc(OC)c1OC | LDH | 200 µg/mL | 24 h | viability | 54.5% |
| COc1ccc(NC(=O)c2c(Nc3ccccc3)sc(C(=O)NN=Cc3ccc(Cl)cc3)c2NC(C)=O)cc1 | SRB | 10 nM | 48 h | viability | 95.1% |
| COc1cc2c(OC)nc3c4cc5c(cc4cc(O)c3c2cc1OC)OCO5 | MTT | – | 72 h | GI50 | 5700 nM |
| CNS(=O)(=O)Nc1nccc(Cc2c(C)c3ccc(Oc4ncccn4)cc3oc2=O)c1F | CCK-8 | – | – | GI50 | 3230 nM |
| COc1ccc(NC(=O)c2c(Nc3ccccc3)sc(C#N)c2NC(=O)CNc2ccc(O)cc2)cc1 | SRB | 10 nM | 48 h | viability | 93.1% |
| COc1ccc(C(=O)/C=C/c2cccc3ccccc23)cc1S(N)(=O)=O | SRB | – | 48 h | GI50 | 1300 nM |
| Cc1cc(C)n(C(=S)[S][Au][PH](CCCCCC[PH]([Au][S]C(=S)n2nc(C)cc2C)(c2ccccc2)c2ccccc2)(c2ccccc2)c2ccccc2)n1 | – | – | – | GI50 | 380 nM |
| COc1ccc(C(=O)/C=C/c2ccccc2Br)cc1S(N)(=O)=O | SRB | 10 µM | – | inhibition | 197% |
| CCN(CC)CCCOc1cc2cc3c(cc2c2nc(OC)c4cc(OC)c(OC)cc4c12)OCO3 | MTT | – | 72 h | GI50 | 13000 nM |
